The sample as a whole holds a higher share of hits than the screen did.
INS-1E ATP HTS: rescue of cytokine-induced death in INS-1E beta cells; INS-1E cytokine-induced death, ATP luminescence, 48 h; normalised: neutral wells 0, positive control 100; protection from cytokine-induced ATP loss, % at 10 µM; 0.1% of 20,000 active; AID 488910;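 active = mean replicate protection from cytokine-induced ATP loss at least 50% and at least 75% of replicates each reaching 50%; inconclusive = meets only one of the two criteria, mean or replicate share; inactive = fails both the mean and replicate share criteria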
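Assay system: INS-1E rat cells / Quantity: 8000 cells per well / Medium: RPMI without phenol red, 5% FBS / Probe or stimulus: three-cytokine cocktail (IFN-γ, TNF-α, IL-1β) / Dosing: one compound concentration, pin transfer / Timing: 48 h co-treatment, 10 min post-lysis read / Technique: CellTiter-Glo luminescence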
YB-1 expression: YB-1 expression inhibition; delta delta Cp (YB-1 minus CDIP) (no concentration beside the values); U2OS, qRT-PCR YB-1 vs CDIP delta delta Cp, 16 h; active compounds read high; zero = DMSO, each unit about twofold; 0.37% of 30,000 active; AID 434959;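 active = delta delta Cp rounded down to an integer at or above 3, about 3 SD of DMSO wells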;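 note: higher means less YB-1 transcript or more CDIP transcript relative to DMSO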
T cruzi HTS: intracellular Trypanosoma cruzi inhibition; activity score (inhibition), % at 5.01 µM; 4.9% of 22,000 active; intracellular Trypanosoma cruzi in host cells, plate reader; in the data active = activity score above about 55%; inconclusive = no clear call, values can overlap the other calls;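 note: parasites and compound incubated about four days before reading; 0% = median of neutral control wells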
* = called active by the depositor; ? = inconclusive; . = no result given.

SMILES	INS-1E ATP HTS	YB-1 expression	T cruzi HTS
C[C@H](CO)N1C[C@H](C)[C@H](CN(C)S(=O)(=O)c2ccc(F)cc2)Oc2ncc(C#Cc3ccc(C(F)(F)F)cc3)cc2C1=O	.	-0.23	85*
COc1ccc(NC(=O)Nc2ccc3c(c2)C(=O)N([C@H](C)CO)C[C@H](C)[C@H](CN(C)S(=O)(=O)c2ccc(OC)cc2)OCCCC[C@@H](C)O3)cc1	-1	0.64	-3
C[C@@H]1CN([C@@H](C)CO)C(=O)c2cc(NS(=O)(=O)c3ccc(Cl)cc3)ccc2O[C@@H]1CN(C)Cc1ccc(-c2ccccc2)cc1	-52	0.12	69*
Cc1ccc(/C=N/NC(=O)CCCCCC(=O)NO)o1	108*	0.4	7
C[C@H]1CN([C@@H](C)CO)C(=O)c2cccc(NC(=O)c3ccncc3)c2O[C@@H]1CN(C)Cc1ccccc1	6	-0.19	81*
C[C@H](CO)N1C[C@H](C)[C@H](CN(C)Cc2ccc(Oc3ccccc3)cc2)Oc2ccc(NC(=O)Nc3cccc4ccccc34)cc2CC1=O	-26	-0.29	17
C[C@@H]1CCCCO[C@@H](CN(C)CC2CCCCC2)[C@@H](C)CN([C@H](C)CO)C(=O)c2cc(NC(=O)c3ccccc3)ccc2O1	-9	-0.42	23
C[C@@H]1CN([C@H](C)CO)C(=O)c2cc(NC(=O)Nc3ccc4c(c3)OCO4)ccc2O[C@@H]1CN(C)Cc1ccc(Oc2ccccc2)cc1	-12	-0.22	62*
NC(=O)c1ccccc1C(=O)c1ccccc1	.	-0.058	.
COc1ccc(S(=O)(=O)Nc2cccc3c2O[C@H](CN(C)S(=O)(=O)c2ccc(OC)cc2)[C@H](C)CN([C@H](C)CO)C3=O)cc1	8	-0.8	-18
O=C(NO)c1cccc(C(=O)N/N=C/c2ccccc2C(=O)O)c1	-11	0.32	-5
C[C@@H]1CCCCO[C@H](CN(C)C(=O)Nc2ccc(F)cc2)[C@@H](C)CN([C@H](C)CO)C(=O)c2cc(NC(=O)Nc3ccc(C(F)(F)F)cc3)ccc2O1	-32	-0.1	62*
C[C@@H]1CN([C@@H](C)CO)C(=O)c2cccc(NC(=O)Nc3ccccc3)c2O[C@H]1CN(C)Cc1ccc(Oc2ccccc2)cc1	-25	-0.21	76*
C[C@@H]1CCCCO[C@H](CN(C)C(=O)Nc2ccccc2)[C@@H](C)CN([C@H](C)CO)C(=O)c2cc(NC(=O)Nc3ccc(C(F)(F)F)cc3)ccc2O1	-44	0.48	70*
CC(C)NC(=O)Nc1cccc2c1O[C@H](CN(C)Cc1ccc(Cl)c(Cl)c1)[C@@H](C)CN([C@@H](C)CO)C2=O	-2	0.095	-5
Cc1noc(C)c1S(=O)(=O)Nc1ccc2c(c1)C(=O)N([C@@H](C)CO)C[C@@H](C)[C@H](CN(C)Cc1ccccc1)O2	-1	0.19	10
COc1cccc(S(=O)(=O)N(C)C[C@@H]2Oc3ncc(-c4cccc(C(F)(F)F)c4)cc3C(=O)N([C@H](C)CO)C[C@@H]2C)c1	.	-0.014	57*
C[C@H]1CN([C@@H](C)CO)C(=O)c2cccc(NC(=O)c3ccncc3)c2O[C@@H]1CN(C)C(=O)Nc1cccc2ccccc12	8	0.41	5
CC1OC(OC2C(CO)OC(OC(=O)[C@]34CCC(C)(C)CC3C3=CCC5[C@@]6(C)CC[C@H](OC7OC(C)C(OC8OCC(O)(COC9OCC(O)C(OC%10OCC(OC%11OCC(O)(CO)C%11O)C(O)C%10O)C9O)C8O)C(O)C7O)C(C)(C)C6CC[C@@]5(C)[C@]3(C)CC4)C(O)C2O)C(O)C(O)C1O (some centres undefined)	.	-0.45	.
C[C@H](CO)N1C[C@H](C)[C@@H](CN(C)Cc2ccc3c(c2)OCO3)Oc2c(NS(=O)(=O)c3ccc(Cl)cc3)cccc2C1=O	10	-0.085	58*
C[C@@H]1CN([C@H](C)CO)C(=O)c2cc(NS(=O)(=O)c3cn(C)cn3)ccc2O[C@@H]1CN(C)Cc1ccc(C(F)(F)F)cc1	-4	-0.017	-2
CC(C)NC(=O)N(C)C[C@H]1Oc2c(NS(=O)(=O)c3cccs3)cccc2C(=O)N([C@@H](C)CO)C[C@H]1C	8	-0.1	3
COC1=CC(C)c2c(c(OC)c3occ(C)c3c2C)C1=O (centres undefined)	.	0.12	.
C[C@H](CO)N1C[C@H](C)[C@H](CN(C)S(=O)(=O)c2ccccc2)Oc2ncc(-c3ccccc3)cc2C1=O	.	-0.34	16
C[C@H]1CN([C@@H](C)CO)C(=O)c2cccc(NC(=O)NC3CCCCC3)c2O[C@H]1CN(C)Cc1ccc(C(=O)Nc2ccccc2N)cc1	-19	-0.14	60*
SMILES	INS-1E ATP HTS	YB-1 expression	T cruzi HTS
C[C@H](CO)N1C[C@H](C)[C@@H](CN(C)C(=O)NC2CCCCC2)Oc2ccc(NC(=O)CCCCCC(=O)Nc3ccccc3N)cc2C1=O	11	0.28	4
Cc1ccc(S(=O)(=O)Nc2ccc3c(c2)C(=O)N([C@H](C)CO)C[C@H](C)[C@H](CN(C)Cc2ccc(C(F)(F)F)cc2)O3)cc1	-18	0.12	69*
COc1ccc(OC)c(NC(=O)c2ccc(CSc3ncnc4nc[nH]c34)cc2)c1	.	0.082	.
C=CC(C)(O)C(O)CC1C(=C)CCC2C(C)(C(=O)O)CCCC12C (centres undefined)	.	-0.043	.
Cc1ccc(S(=O)(=O)N(C)C[C@H]2Oc3c(NC(=O)c4nc5ccccc5s4)cccc3C(=O)N([C@H](C)CO)C[C@@H]2C)cc1	-18	-0.5	89*
C[C@@H]1CN([C@H](C)CO)C(=O)Cc2cc(NC(=O)Nc3ccc(F)cc3)ccc2O[C@H]1CN(C)C(=O)Nc1ccc(C(F)(F)F)cc1	-20	-0.34	9
C[C@@H]1CCCCO[C@H](CN(C)S(=O)(=O)c2ccccc2)[C@@H](C)CN([C@H](C)CO)C(=O)c2cc(NC(=O)Nc3ccc(C(F)(F)F)cc3)ccc2O1	-18	0.063	64*
COc1ccc(C#Cc2cnc3c(c2)C(=O)N([C@H](C)CO)C[C@H](C)[C@H](CN(C)S(=O)(=O)c2ccccc2)O3)cc1OC	.	0.078	37
C[C@H]1CN([C@@H](C)CO)C(=O)Cc2cc(NS(=O)(=O)c3ccc(Cl)cc3)ccc2O[C@H]1CN(C)Cc1ccc(C(=O)Nc2ccccc2N)cc1	21	0.061	66*
Cn1c2c(c(=O)n(C)c1=O)CN(C1CCCC1)CN2	.	4*	.
C[C@H]1CN([C@@H](C)CO)C(=O)Cc2cc(NS(=O)(=O)c3cccs3)ccc2O[C@@H]1CN(C)C(=O)Nc1ccccc1	9	-0.14	-21
C[C@@H]1CN([C@H](C)CO)C(=O)Cc2cc(NC(=O)Nc3ccc(F)cc3)ccc2O[C@@H]1CN(C)C(=O)Nc1ccc(C(F)(F)F)cc1	-9	-0.41	21
COc1ccc(CN(C)C[C@@H]2Oc3ccc(NS(=O)(=O)c4ccc(Cl)cc4)cc3CC(=O)N([C@@H](C)CO)C[C@@H]2C)cc1	2	-0.21	3
C[C@H](CO)N1C[C@H](C)[C@H](CN(C)Cc2ccc(Cl)c(Cl)c2)Oc2c(NC(=O)c3cnccn3)cccc2C1=O	-23	-0.25	43
CC(C)NC(=O)N(C)C[C@H]1OCCCC[C@@H](C)Oc2ccc(NC(=O)Nc3ccc(C(F)(F)F)cc3)cc2C(=O)N([C@H](C)CO)C[C@@H]1C	-14	0.26	23
O=C(NO)c1cccc(C(=O)N/N=C/c2ccc(O)c(F)c2)c1	0	-0.3	-14
C[C@@H]1CN([C@@H](C)CO)C(=O)c2cccc(NC(=O)c3cnccn3)c2O[C@@H]1CN(C)Cc1ccc(Oc2ccccc2)cc1	-28	-0.11	1
C[C@H]1CN([C@@H](C)CO)C(=O)Cc2cc(NC(=O)c3ccncc3)ccc2O[C@@H]1CN(C)C(=O)Nc1cccc2ccccc12	2	-0.33	-13

Screening results as filed in PubChem BioAssay.
